Results of several laboratories.
Compare with care: the assays were run in different laboratories.
Cell line: MDA-MB-231
Effect on: cell growth or viability

CCN(CC)CCNC(=O)c1c(C)[nH]c(/C=C2\C(=O)Nc3ccc(F)cc32)c1C  EC50 (MTT; 72 h): 3.4 µM
COc1ccc(-c2nn(-c3ccccc3)cc2C=Nc2c(N)nc(S)nc2O)cc1  CC50 (48 h): > 20 µM
COc1ccc2/c(=N/c3ccccc3NC(=O)[C@@H](N)C(C)(C)C)cc(-c3ccc4c(c3)OCO4)oc2c1  inhibition (CCK-8; 1 µM): 7.49%
O=C(Nc1ccc(Cl)cc1)Nc1ccc(Oc2nc3ccccc3n3cnnc23)cc1  viability (MTT; 3.125 µM; 24 h): 100%
Nc1nc(S)nc(O)c1N=Cc1cn(-c2ccccc2)nc1-c1ccc(Cl)cc1  CC50 (48 h): 18.4 µM
COCCC(=O)Nc1ccccc1/N=c1\cc(-c2ccc3c(c2)OCO3)oc2ccccc12  inhibition (CCK-8; 1 µM): 8.73%
O=C(NN=Cc1ccc(Cl)cc1)C1CC(=O)N(c2ccc(F)cc2F)C1 (stereo not shown)  EC50 (MTT; 72 h): 29.9 µM
O=C(Nc1ccccc1)Nc1ccc(Oc2nc3ccccc3n3cnnc23)cc1  viability (MTT; 3.125 µM; 24 h): 100%
COc1ccc2/c(=N/c3ccccc3NC(=O)[C@H](C)N)cc(-c3ccc4c(c3)OCCO4)oc2c1  inhibition (CCK-8; 1 µM): 13.8%
COc1cccc2c1C(=O)c1c(O)c3c(c(O)c1C2=O)C[C@@](O)(C(=O)CO)C[C@@H]3O[C@H]1C[C@H](N)[C@H](O)[C@H](C)O1  EC50 (MTT; 72 h): 0.022 µM
